# S100A4 MyoIIA = inhibitors of human S100A4 binding to myosin IIA peptide; S100A4/TAMRA-MyoIIA peptide fluorescence polarization; inhibition, % at 10.7 µM; P26447; AID 652163; 360,000 tested, 0.14% active;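 active = mean inhibition of at least 70% across replicates, with every replicate also reaching that level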
# Target sequence (P26447 whole entry, looked up): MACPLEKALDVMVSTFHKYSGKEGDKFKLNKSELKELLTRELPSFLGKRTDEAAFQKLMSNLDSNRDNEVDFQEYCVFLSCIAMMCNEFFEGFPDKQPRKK
#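 Material: S100A4 monomer protein / Buffer or medium: 50 mM HEPES pH 7.2, 10 mM CaCl2, 100 mM KCl / Times: 5 min incubation before reading / Benchmarks: neutral control DMSO, positive control TFP / Reagent: labelled myosin peptide probe, 5 nM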
# SIRT5 block = sirtuin-5 (human) deacylase inhibition | Q9NXA8 | Purified SirT5, succinyl-peptide AMC, trypsin-coupled fluorescence | inhibition, % at 15 µM | 330,000 tested, 1.1% active | AID 652115; in the data active = inhibition above about 15%
# Target sequence (Q9NXA8 whole entry, looked up): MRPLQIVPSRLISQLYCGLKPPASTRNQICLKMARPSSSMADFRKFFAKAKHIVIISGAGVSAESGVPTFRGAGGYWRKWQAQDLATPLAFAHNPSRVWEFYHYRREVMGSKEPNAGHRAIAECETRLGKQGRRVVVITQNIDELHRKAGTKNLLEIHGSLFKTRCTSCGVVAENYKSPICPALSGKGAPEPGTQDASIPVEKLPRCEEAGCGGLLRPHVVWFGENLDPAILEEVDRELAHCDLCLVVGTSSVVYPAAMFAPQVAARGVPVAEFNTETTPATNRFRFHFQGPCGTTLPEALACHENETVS
# GSIS activator = GLuc luminescence reporter in INS-1E cells, primary screen for activators of glucose-dependent secretion of insulin; activation, % at 16.6 µM; INS-1E GLuc reporter insulin secretion, 2-3 h; 370,000 tested, 0.61% active;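 active = lowest replicate activation of at least 40%, so every replicate reaches that level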;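 note: 0% = median of neutral control wells and 100% = median of IBMX positive control wells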
# PDI inh = inhibitors of human protein disulfide isomerase. P07237. AID 588391. 350,000 tested, 0.052% active. inhibition, % at 10 µM. PDI insulin aggregation turbidity, A650, 90 min;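 active = mean inhibition across replicates of 30% or more, whatever share of single replicates reach that level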
# ERp5 inh = ERp5 (human) disulfide isomerase inhibition; 350,000 tested, 0.05% active; AID 651711; ERp5 insulin aggregation, absorbance 650 nm, 90 min; inhibition, % at 9.99 µM;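 active = mean replicate inhibition above about 25%, with every replicate also reaching it, limit read from the data, passing the limit was not always enough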
# * hit, by the source's call; / = not tested or not shown. Most compounds without a hit are left out; they make up all but 1.5% or so of the library.
SMILES,S100A4 MyoIIA,SIRT5 block,GSIS activator,PDI inh,ERp5 inh
CCc1cc2c(COC(=O)c3cccc(NS(C)(=O)=O)c3)cc(=O)oc2cc1O,-7,0,65*,-2,4
COc1ccc(CN(C)C[C@H]2OCCCC[C@@H](C)Oc3ccc(N(C)C)cc3C(=O)N([C@@H](C)CO)C[C@H]2C)cc1,11,-2,1,/,6
COc1cccc(CN2CCC(C(=O)N3CCN(Cc4ccc5c(c4)OCO5)CC3)CC2)c1,1,17*,16,-4,-14
C[C@@H]1CCCCO[C@@H](CN(C)C(=O)c2ccccc2)[C@@H](C)CN([C@@H](C)CO)C(=O)c2cc(NS(=O)(=O)c3ccc(Cl)cc3)ccc2O1,-1,-4,-13,/,0
Cn1cnc([N+](=O)[O-])c1S(=O)(=O)c1ccc(Cl)cc1,-1,2,82*,-5,2
COc1cccc(C#Cc2cnc3c(c2)C(=O)N([C@H](C)CO)C[C@H](C)[C@H](CN(C)C(=O)C2CC2)O3)c1,4,-1,-5,/,3
O=C(C1CC1)N1CC2(C1)[C@@H](c1ccccc1)[C@@H](CO)N2CCC(F)(F)F,-2,1,-15,/,1
COc1ncnc2c1ncn2CCCN1CCN(Cc2cccc3ccccc23)CC1,-2,26*,23,-5,-6
C[C@@H]1CN([C@H](C)CO)C(=O)Cc2cc(NC(=O)CCCCCC(=O)Nc3ccccc3N)ccc2O[C@H]1CN(C)S(=O)(=O)c1ccccc1,-6,/,8,/,0
COc1ccc(C(=O)Nc2ccc3c(c2)C(=O)c2ccccc2C3=O)cc1OC,/,/,62*,-5,/
COCC(=O)N(C)C[C@H]1Oc2cc(C#Cc3ccccc3)ccc2S(=O)(=O)N([C@H](C)CO)C[C@H]1C,18,2,-10,/,12
N#C[C@@H]1[C@H](c2ccc(-c3ccccc3F)cc2)[C@H](CO)N1C(=O)c1ccccn1,-2,6,-1,/,0
Cc1ccc(CNC(=O)c2ccc3nc4[nH]c5ccccc5c4nc3c2)cc1,/,/,61*,/,/
C[C@H](CO)N1C[C@H](C)[C@@H](CN(C)C(=O)c2ccccc2)Oc2ncc(-c3ccc(C#N)cc3)cc2C1=O,0,-13,17,/,-5
O=C(COC(=O)Cc1ccc(F)cc1)NCCc1ccccc1,-3,-1,43*,-4,1
O=C(N/C(=C\c1ccc([N+](=O)[O-])cc1)C(=O)N1CCCCC1)c1ccccc1,0,16*,-17,7,4
C[C@H]1CN([C@@H](C)CO)C(=O)c2ccccc2-c2ccccc2CO[C@H]1CN(C)Cc1ccc(F)cc1,10,23*,-19,/,-4
Cc1ccc(S(=O)(=O)N(C)C[C@@H]2OCCCC[C@@H](C)Oc3ccc(NS(=O)(=O)c4ccc(Cl)cc4)cc3C(=O)N([C@@H](C)CO)C[C@H]2C)cc1,-18,25*,-9,/,1
CC(C)Cn1c2c(c(=O)[nH]c1=O)C(C(F)(F)F)(C(F)(F)F)N=C(CCC1CCCCC1)N2,/,/,54*,-16,/
CCOc1ccc(-n2c(=S)sc3c(=O)n(-c4ccccc4)c(SCC(=O)O)nc32)cc1,7,7,4,5,-1
COc1ccc(S(=O)(=O)Nc2ccc3c(c2)CC(=O)N([C@H](C)CO)C[C@H](C)[C@H](CN(C)C)O3)cc1,5,-1,-9,/,1
CCCNC(=O)Nc1ccc2c(c1)OC[C@H](C)N(C(=O)C1CCCCC1)C[C@H](C)[C@@H](OC)CN(C)C2=O,5,2,-16,/,/
COc1cccc(S(=O)(=O)N(C)C[C@H]2Oc3cc(C4=CCCC4)ccc3S(=O)(=O)N([C@H](C)CO)C[C@H]2C)c1,-4,21*,-1,/,-2
Cc1cccc(-c2ccc([C@H]3[C@@H](CO)N4C(=O)CN(C(=O)c5cnccn5)C[C@@H]34)cc2)c1,/,/,-9,/,/
